Assay outcomes deposited in PubChem by Johns Hopkins Ion Channel Center.
Hits are enriched below; roughly 3.7% of the tested compounds scored in any of these assays.
KCNK9 inh – inhibitors of human KCNK9 two-pore domain potassium channel | Q9NPC2 | HEK293 KCNK9, FluxOR thallium flux fluorescence; stronger effect = lower value | B-score at 10 µM | 1.2% of 310,000 active | AID 488922;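 active means ratio B-score over 3 SD below the library mean, with starting fluorescence within 5 SD of its mean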;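 further: negative B-score means less thallium flux so channel inhibition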
Target sequence (Q9NPC2 whole entry, looked up, the tested form may be a part): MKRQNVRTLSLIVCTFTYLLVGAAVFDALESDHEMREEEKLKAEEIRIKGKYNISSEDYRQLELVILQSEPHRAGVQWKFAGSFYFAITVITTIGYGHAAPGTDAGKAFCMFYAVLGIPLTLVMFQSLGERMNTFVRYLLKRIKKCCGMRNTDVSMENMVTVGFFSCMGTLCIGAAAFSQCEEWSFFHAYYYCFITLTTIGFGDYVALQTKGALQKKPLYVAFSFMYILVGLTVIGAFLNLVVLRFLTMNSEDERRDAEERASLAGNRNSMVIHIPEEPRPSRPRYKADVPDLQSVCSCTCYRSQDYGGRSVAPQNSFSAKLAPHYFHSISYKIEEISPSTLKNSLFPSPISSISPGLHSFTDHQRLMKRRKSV
Kir21 block – inhibitors of mouse Kir2.1 inward-rectifier potassium channel; P35561; HEK293-Kir2.1, FluxOR thallium flux fluorescence; stronger effect = lower value; B-score at 10 µM; 0.85% of 310,000 active;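 active means fluorescence ratio B-score at or below minus 3 SD of library scores, with starting-brightness B-score within 2 SD, cut at about -4.2 in these data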;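 further: channel flux triggered by added potassium and thallium sulfate stimulus; B-score of peak minus minimum fluorescence over baseline after thallium stimulus; more negative B-score means stronger Kir2.1 block with less thallium influx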
hERG protect – shields human hERG channel from block by proarrhythmic agents; Q12809; CHO-hERG, FluxOR thallium flux, dofetilide IC70 present; activation (rescue from dofetilide block), less the hit threshold, % at 10 µM; 0.51% of 310,000 active; AID 1511;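 active means activation above the mean of controls blocked by dofetilide plus 5 SD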;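 further: thallium influx through hERG after potassium depolarization seen as dye fluorescence rise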
KCNQ1 block – inhibitors of human KCNQ1 potassium channel | B-score at 10 µM | 1.3% of 310,000 active | CHO-K1 KCNQ1, FluxOR thallium flux fluorescence; stronger effect = higher value;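 active means compounds whose thallium flux B-score, printed positive for inhibition, exceeds three library SD while starting fluorescence stays within three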;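 further: channel opened by potassium depolarization with thallium stimulus after 20 min compound exposure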
KCNQ1 pot – potentiators or activators of human KCNQ1 potassium channel; 0.35% of 310,000 active; CHO-K1 KCNQ1, thallium flux FluxOR fluorescence; stronger effect = higher value; P51787; AID 2648; B-score at 10 µM;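 active means fluorescence ratio B-score, a plate-corrected score, at least three library SD, with initial intensity B-score within 5 SD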
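Schedule – 37 °C overnight plating, 90-min dark dye load, 20-min compound pretreatment · System – stable KCNQ1 CHO-K1 line · Probe or stimulus – thallium- and potassium-containing depolarizing buffer · Measured by – kinetic FluxOR fluorescence, 10 s baseline plus 110 s post-stimulus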
KCNK3 block – human KCNK3 channel inhibition, primary screen. B-score at 10 µM. O14649. 0.84% of 340,000 active. CHO-KCNK3 thallium flux, FluxOR fluorescence; stronger effect = lower value;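 active means B-score under library mean minus 4 SD, starting fluorescence ratio at most library mean plus 5 SD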;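 further: more negative B-score means stronger inhibition of thallium flux through KCNK3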
The depositor's hits bear a star; i = inactive; nt = no result given.

SMILES | KCNK9 inh | Kir21 block | hERG protect | KCNQ1 block | KCNQ1 pot | KCNK3 block
CC(=O)C1=C(O)C(=O)N(c2ccc(O)cc2)C1c1ccccc1[N+](=O)[O-] (stereo unspecified) | i | -1.01 | -0.2 | i | i | i
COc1cccc(CN(C)C(=O)c2cccc(OCc3ccccc3)c2)c1 | i | -2.05 | -8.3 | i | i | i
COc1ccc(C(CNC(=O)c2cc(S(=O)(=O)N3CCN(c4ccccc4)CC3)ccc2Cl)N(C)C)cc1 (stereo unspecified) | nt | nt | nt | nt | nt | i
O=[N+]([O-])c1ccc(O)c(-c2cc(C(F)(F)F)nc(-c3ccccc3)n2)c1 | i | 0.11 | -16.4 | 7* | i | i
CC(C)Oc1ccc(C(CC(=O)NCc2ccco2)c2ccccc2)cc1 (stereo unspecified) | -7.18* | 0.09 | -10.8 | i | i | i
Cc1ccc(S(=O)(=O)NC(=S)NC2CCCCC2)cc1 | i | -1 | 7.5* | i | i | i
C#CCn1c(=NC(=O)CSC(C)=O)sc2cc(F)ccc21 | -7.81* | -0.79 | 0.1 | i | i | i
Clc1ccc(-c2csc(Nc3ccccc3)[n+]2Cc2ccco2)c(Cl)c1 | -7.3* | -3.62 | -19.6 | i | i | i
CC(=O)Nc1ccc(NC(=S)Nc2ccc(Br)cc2)cc1 | i | -1.55 | -14.2 | 6* | i | i
Oc1ccccc1CNc1cccc2cccnc12 | -7.29* | -1.21 | -8.6 | i | i | i
COc1ccc(-c2csc(NC(=O)CSc3nc(C)cs3)n2)cc1 | i | -0.96 | -8.1 | i | i | i
CCc1nc(SCc2cc(=O)[nH]c3ccccc23)c2c(C)c(C)sc2n1 | nt | nt | nt | nt | nt | i
CCCN(CC(=O)Nc1ccccc1Br)CC(=O)Nc1ccc(F)c(F)c1F | -7.01* | -0.63 | -7.8 | i | i | i
CSc1nnc(N2C(=O)C(O)=C(C(=O)c3ccco3)C2c2ccc(F)cc2)s1 (stereo unspecified) | i | -2.68 | -12.9 | 10* | i | i
O=[N+]([O-])c1ccc(-c2nc3ccc([N+](=O)[O-])cc3[nH]2)cc1 | i | 0.33 | -6.1 | i | i | i
CCOc1ccc(NC(=O)c2ccc3c(c2)CCN3S(C)(=O)=O)cc1 | i | -1.63 | 11.1* | i | i | i
CC1CCCN(CCCNC(=O)C2CCC(CNS(=O)(=O)c3cccc4nsnc34)CC2)C1 (stereo unspecified) | i | -0.42 | -13.6 | i | i | i
COc1ccccc1OCC(=O)Nc1oc(-c2ccccc2)c(-c2ccccc2)c1C#N | nt | nt | nt | nt | nt | -9.38*
COc1ccc(OC)c(Nc2c3ccccc3nc3ccccc23)c1 | i | -4.63* | -16.3 | i | i | i
O=c1oc2ccccc2c(Cl)c1CN1CCCCC1 | i | -0.12 | 1.4 | i | 15* | i
CC(NCCCOc1cccc2ccccc12)c1ccccc1 (stereo unspecified) | i | -10.3* | -17.8 | i | i | i
COc1cc(NC(=O)c2cc(OC)c(OC)c(OC)c2)c2ncccc2c1 | nt | nt | nt | nt | nt | i
Cc1nc(C)c(C(=O)N/N=C/c2ccco2)s1 | i | -0.01 | -5.8 | i | i | i
COC(=O)[C@@]12CCCN1[C@H](c1ccc(-c3cccc(Cl)c3)cc1)[C@H]1C(=O)N(C)C(=O)[C@H]12 | -7.13* | -0.98 | -15.4 | i | i | i
Cc1nc2ccccc2n1Cc1ccc(Br)cc1 | i | 0.43 | -13.7 | 6* | i | i
SMILES | KCNK9 inh | Kir21 block | hERG protect | KCNQ1 block | KCNQ1 pot | KCNK3 block
COc1cc(NCc2ccccc2O)c2ncccc2c1 | i | -0.61 | -2.0 | i | i | i
CCC(C(=O)O)n1nnc(-c2ccc(-c3ccc(OC)cc3)cc2)n1 (stereo unspecified) | i | -2.54 | -3.9 | i | i | i
O=C(CC(=O)c1cc(Cl)ccc1O)c1ccccc1 | i | -1 | -3.3 | i | 18* | i
COc1ccc(S(=O)(=O)N2CCNC(=O)CC2)cc1 | i | 0.71 | -4.5 | i | i | i
CNC(=O)c1ccc(NC(=O)CN2c3cccc4cccc(c34)S2(=O)=O)cc1 | i | 1.8 | 13.9* | i | i | i
Cc1nc(-c2cccc(NC(=O)c3ccc(-n4cccn4)cc3)c2)cs1 | nt | nt | nt | nt | nt | i
COc1cc(/C=C/C(=O)OCC(=O)N(CC(C)C)c2c(N)n(Cc3ccccc3)c(=O)[nH]c2=O)ccc1O | nt | nt | nt | nt | nt | i
CCOP(=O)(OCC)c1nc(-c2ccc(F)cc2)oc1NCc1ccccc1 | -6.63* | -1.61 | -11.3 | i | i | i
CC(C)(O)[C@H]1Cc2cc3ccc(=O)oc3cc2O1 | i | 0.19 | -2.6 | i | i | i
FC(F)Sc1nc(-c2ccccc2)c(-c2ccccc2)n1C(F)F | i | -1.23 | -7.9 | 9* | i | i
O=C1/C(=N\S(=O)(=O)c2cccs2)C([n+]2cccc(Cc3ccccc3)c2)=C([O-])c2ccccc21 | -6.59* | -0.68 | -8.1 | i | i | i
CC(NCc1ccc(-c2ccccc2)cc1)C(O)c1ccccc1 (stereo unspecified) | i | -14.1* | -17.1 | i | i | i
CCCCNC(=O)c1cc2nc3c(c(C(F)(F)F)n2n1)CCc1ccccc1-3 | i | -0.46 | -1.0 | i | i | i
CCOc1nc2ccccc2cc1C=O | i | 0.85 | 7.1* | i | 11* | i
COc1cc2ccccc2cc1C(=O)N(CCN(C)C)c1nc2c(C)cccc2s1 | i | 0.38 | -5.5 | i | i | i
CC(C)NC(=O)/C(C#N)=C/c1ccc(N(C)C)o1 | i | -3.71 | -13.8 | 7* | i | i
Cc1ccc(S(=O)(=O)N2CCN=C2SCc2cccnc2)cc1 | i | -4.81* | -2.9 | i | i | i
CC(C)(C)[C@H]1CCC(=O)N([C@H](CSc2ccccc2)Cc2ccccc2)CC1 | -6.85* | -1.38 | -9.3 | i | i | i
Cn1c(=O)c([N+](=O)[O-])c(Cl)c2ccccc21 | i | -1.66 | -30.0 | 9* | i | i
Cc1cc(C)c(NC(=O)CNC(=O)c2ccccc2OCc2c(C)noc2C)c(C)c1 | i | 1.05 | -8.6 | i | i | i
CC1CCC/C=C/C(=O)c2c(O)cc(O)cc2CC(=O)O1 (stereo unspecified) | i | -1.02 | -15.8 | 7* | i | i
C(=N\Nc1nc(-c2ccccc2)cs1)/c1ccncc1 | i | -0.89 | -17.3 | i | i | i
CC(=O)Nc1ccc(S(=O)(=O)N(C)CC(=O)OC(C)C(=O)N(C)C2CCCCC2)cc1 (stereo unspecified) | i | 0.42 | -10.7 | i | i | i
